Reference: ChEMBL document CHEMBL3227946, “Antianaphylactic agents. 1. 2-(Acylamino)oxazoles” (1979)
The source made the active and inactive calls. How the calls were made is not given here.

Columns and labels:
[1] = Antianaphylactic activity in human chopped lung treated with atopic serum isolated from patients allergic to cocksfoot pollen assessed as inhibition of antigen-induced histamine release at 10 ug/mL after 15 mins relative to control; type: functional; settings: 0.25 h
Method in brief: (§1)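 Surgical human lung (bronchial carcinoma resections) was washed in Hank's, chopped into 0.5-mm cubes and incubated for 18 h at 18 °C with atopic serum from cocksfoot pollen-allergic patients. Tissue was washed, equilibrated in Tyrode's at 37 °C and challenged with saline pollen extract ± compound for 15 min. Histamine or SRS-A in the supernatant was bioassayed on guinea pig ileum. Values are % inhibition, mean of four samples.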

[2] = Antianaphylactic activity in human chopped lung treated with atopic serum isolated from patients allergic to cocksfoot pollen assessed as inhibition of antigen-induced slow-reacting substance of anaphylaxis release at 10 ug/mL after 15 mins relative to control; type: functional; settings: 0.25 h; method in brief: as §1
Cavia porcellus [3] = assay: (§2) Antianaphylactic activity in ovalbumin/ovalbumin aerosol sensitized guinea pig bronchospasm model assessed as ratio of mean collapse time after pretreatment with compound to mean collapse time of control animal at 1 x 2 mg/kg, po compound administered prior to antigen challenge by Herxheimer test; type: functional
Method in brief: (§3)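 Ovalbumin-sensitized male guinea pigs were exposed in a chamber to ovalbumin aerosol (1% w/v) until a convulsive cough; that time is the collapse time. Compound was given orally either 2 h before challenge or in two doses at 0.5 and 3 h before. Where used, mepyramine was given at 0.5 mg/kg sc 0.5 h before. Ratio is mean collapse time of treated animals over that of controls.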

Cavia porcellus [4] = assay: as §2, with “with compound in presence of mepyramine to mean” for “with compound to mean”; type: functional; method in brief: as §3
Cavia porcellus [5] = assay: Antianaphylactic activity in ovalbumin/ovalbumin aerosol sensitized guinea pig bronchospasm model assessed as ratio of mean collapse time after pretreatment with compound to mean collapse time of control animal at 0.5 mg/kg, sc by Herxheimer test; type: functional; settings: route subcutaneous
Method in brief: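 Ovalbumin-sensitized male guinea pigs were given mepyramine at 0.5 mg/kg sc 0.5 h before exposure to ovalbumin aerosol (1% w/v) in a chamber. Collapse time is the time to a convulsive cough. Ratio is mean collapse time of mepyramine-treated animals over that of controls.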

Rattus norvegicus = assay: Antianaphylactic activity in antiovalbumin IgE serum-treated Wistar rat at 2 x 100 mg/kg, po administered 2.5 hrs prior to ovalbumin challenge measured after 45 mins by passive cutaneous anaphylaxis test; type: functional, organism-based; design: dose 100 mg/kg; settings: in the assay text read “2 hrs and again 30 mins prior to” for “2.5 hrs prior to”
Method in brief: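 Female Wistar rats, shaved and lightly anaesthetized, received an intradermal abdominal injection of diluted rat antiovalbumin IgE serum. After 24 h they were challenged iv with ovalbumin mixed with dye. Compound was given at 2 h and again at 30 min before challenge. Rats were killed 45 min after challenge and the blue area on the inner skin surface was measured.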

[6] = Antianaphylactic activity in ovalbumin sensitized albino guinea pig chopped lung assessed as inhibition of antigen-induced slow-reacting substance of anaphylaxis release at 10 ug/mL after 15 mins relative to control; type: functional, Cavia porcellus
Method in brief: (§4)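 Lungs were perfused with Tyrode's, chopped into 0.5-mm cubes and split into 100-mg aliquots. Aliquots were challenged with antigen ± compound and rocked at 37 °C for 15 min. Unchallenged controls gave spontaneous release. Supernatant histamine or SRS-A was bioassayed on guinea pig ileum against standards. Values are % inhibition, mean of four samples.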

[7] = Antianaphylactic activity in ovalbumin sensitized albino guinea pig chopped lung assessed as inhibition of antigen-induced histamine release at 10 ug/mL after 15 mins relative to control; type: functional, Cavia porcellus; method in brief: as §4
Cavia porcellus [8] = assay: (§5) Antianaphylactic activity in ovalbumin/ovalbumin aerosol sensitized guinea pig bronchospasm model assessed as ratio of mean collapse time after pretreatment with compound to mean collapse time of control animal at 2 x 100 mg/kg, po compound administered prior to antigen challenge by Herxheimer test; type: functional; method in brief: as §3
Cavia porcellus [9] = assay: as §5, with “with compound in presence of mepyramine to mean” for “with compound to mean”; type: functional; method in brief: as §3

Compound | inhibition at 10 µg/mL [1] | inhibition at 10 µg/mL [2] | Ratio (Cavia porcellus [3]) | Ratio (Cavia porcellus [4]) | Ratio (Cavia porcellus [5]) | Activity (Rattus norvegicus) | inhibition (INH) [6] | inhibition (INH) [7] | Ratio (Cavia porcellus [8]) | Ratio (Cavia porcellus [9])
CN1CCC(=C2c3ccccc3CC(=O)c3sccc32)CC1 [KETOTIFEN] | 23% | 100% | 4.2 | 7.2 |  |  |  |  |  | 
COc1ccc(CN(CCN(C)C)c2ccccn2)cc1 [PYRILAMINE] |  |  |  |  | 3.7 |  |  |  |  | 
CCCCN(C(=O)C(C)C)c1nc(C)co1 [ISAMOXOLE] | 23% | 93% |  |  |  | inactive | 54% | 38% | 4.6 | 5.9
CCCCN(C(=O)C1CCC1)c1nc(C)co1 | 0% | 55% |  |  |  | inactive | 74% | 34% | 1.5 | 7.4
CCCCCC(=O)N(CCC)c1nc(C)co1 | 44% | 47% |  |  |  | inactive | 47% | 44% | 1.4 | 4.7
CCCCN(C(=O)C1CC1)c1nc(C)co1 | 0% | 72% |  |  |  | inactive | 46% | 22% | 12.2 | 13.9
CCCCC(=O)N(CCC)c1nc(C)co1 | 0% | 38% |  |  |  | inactive | 55% | 48% | 0.8 | 5.8
CCCCN(C(=O)C(C)(C)C)c1nc(C)co1 | 37% | 23% |  |  |  | inactive | 23% | 0% | 4.4 | 7.7
CCCCN(C(=O)CCC)c1nc(C)co1 | 14% | 88% |  |  |  | inactive | 52% | 33% | 4.3 | 6.4
